Assays:
[1] = tested on: CXCR4-mediated HIV-1 infection; test: CXCR4-tropic HIV-1 NL4-3 infection of GHOST-CXCR4 cells; format: cell-based, HIV-1 in human osteosarcoma (GHOST) cells; conditions: GHOST-CXCR4, HIV-1 NL4-3; three experiments
[2] = tested on: CXCR4; conditions: cited from earlier work
[3] = tested on: GPR15-mediated SIVmac239 infection; test: Inhibition of GPR15-mediated SIVmac239 infection of GHOST-GPR15 cells; format: cell-based, SIVmac239 in human osteosarcoma (GHOST) cells
Method in brief: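 GHOST-GPR15 cells were seeded, cultured overnight and treated with test peptide for 2 h at 37 °C. They were then infected with SIVmac239 carrying Firefly luciferase in place of nef. Three days post-infection, cells were lysed and luciferase activity (RLU) was measured. Runs were at least in triplicate (mean ± SEM), and IC₅₀ was derived from increasing peptide concentrations.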

[4] = tested on: GPR15; test: GPR15 cell surface down-modulation in GHOST-GPR15 and CEM-M7 cells; format: cell-based, human
[5] = tested on: GPR15; test: Calcium release in GPR15-expressing CHO cells; format: cell-based; conditions: CHO cells with human GPR15 and Gα16; aequorin; quadruplicate
[6] = tested on: GPR15; test: GPR15 surface expression on PBMCs; format: cell-based, human; conditions: 10 µM, 1 h at 37°C; FACS; n = 3 donors
[7] = tested on: CXCR4; test: CXCR4 surface expression on PBMCs; format: cell-based, human; conditions: 10 µM, 1 h at 37°C; FACS; n = 3 donors
[8] = tested on: CCR5; conditions: cited from earlier work

## c1cc(CN2CCCNCCNCCCNCC2)ccc1CN1CCCNCCNCCCNCC1 [AMD3100, reference compound]
[1]
  inhibition of CXCR4-mediated HIV-1 infection: in contrast to the small molecule inhibitor AMD3100, neither CysC95-146 nor GPR15L inhibited
[2]
  antagonism of chemokine signaling via CXCR4: antagonize chemokine signaling via these GPCRs

## CXCL-12/SDF-1: chemokine ligand of CXCR4
[2]
  inhibition of CXCR4-mediated HIV-1 infection by chemokine ligand: inhibit CCR5- or CXCR4-mediated HIV-1 infection, respectively

## GPR15L: agonistic chemokine ligand of GPR15 (KRRPAKAWSGRRTRLCCHRVPSPNSTNLKGHHVRLCKPCKLEPEPRLWVVPGALPQV; UniProt Q6UWK7 25-81, looked up)
[3]; GHOST-GPR15 treated with CysC95-146 in presence or absence of GPR15L, SIVmac239 luciferase reporter
  effect of GPR15L on antiviral activity of CysC95-146: did not enhance the antiviral activity of CysC95-146
[3]; overall statement (Discussion)
  inhibitory effect on HIV and SIV entry: little if any inhibitory effect on HIV and SIV entry
[4]; GHOST-GPR15 and CEM-M7 cells, 30 min at 37°C or 4°C, flow cytometry
  GPR15 cell surface expression: induced down-regulation of GPR15 from the surface of GHOST-GPR15 and CEM-M7 cells
[4]; cells kept on ice (4°C)
  GPR15 receptor internalization on ice: strongly reduced
[5]
  calcium release (GPR15 signaling): GPR15 signaling was confirmed
[6]
  reduction of GPR15 cell surface expression on PBMCs: ~40%
[7]
  CXCR4 surface expression on PBMCs: induced significant down-modulation of CXCR4
[1]
  inhibition of CXCR4-mediated HIV-1 infection: neither CysC95-146 nor GPR15L inhibited CXCR4-mediated HIV-1 infection

## Maraviroc [reference compound]
[8]
  antagonism of chemokine signaling via CCR5: antagonize chemokine signaling via these GPCRs

B1: cystatin C: small (13 kDa) basic protein; human Cystatin C protein (purified, from human urine) (protein, UniProt P01034 27-146, looked up)
Cystatin-C: SSPGKPPRLVGGPMDASVEEEGVRRALDFAVGEYNKASNDMYHSRALQVVRARKQIVAGVNYFLDVELGRTTCTKTQPNLDNCPFHDQPHLKRKAFCSFQIYAVPWQGTMTLSKSTCQDA
[3]; GHOST-GPR15 cells, SIVmac239 F-Luc, peptide preincubation 1 – 2 h 37 °C, 3 dpi
  inhibition of GPR15-mediated SIVmac239 infection (in words): little inhibitory effect

B2: CCL5/RANTES: chemokine ligand of CCR5 (protein, UniProt P13501 24-91, looked up)
C-C motif chemokine 5: SPYSSDTTPCCFAYIARPLPRAHIKEYFYTSGKCSNPAVVFVTRKNRQVCANPEKKWVREYINSLEMS
[8]
  inhibition of CCR5-mediated HIV-1 infection by chemokine ligand: inhibit CCR5- or CXCR4-mediated HIV-1 infection, respectively

— article PMC7826402 (Proceedings of the National Academy of Sciences of the …, 2021)
